Measurements gathered from unrelated publications.
Target: SRSF protein kinase 2 (SRPK2, Homo sapiens, UniProt P78362)
Concentration: 1 µM

| Structure (SMILES) | observed | method | remaining binding [%] |
| --- | --- | --- | --- |
| Nc1ncc2c(n1)-c1c([nH]c3ccc(C#CC4CC4)cc13)CCCC2 | binding | competition with immobilised ligand | 82 |
| C=CC(=O)N1CCC(C(=O)NCC(=O)N2CCN(c3nc(-c4cnc(N)nc4C(F)F)nc(N4CCOCC4)n3)CC2)CC1 | binding | competition with immobilised ligand | 100 |
| CN(C)c1nccc(-c2cnc3ncccn23)n1 | binding | – | 100 |
| O=C(Nc1c[nH]nc1C(=O)NC1CCNCC1)c1cc(F)cc(F)c1 | binding | competition with immobilised ligand | 85 |
| CN(C)c1nccc(-c2cnn3ncccc23)n1 | binding | – | 100 |
| N#Cc1ccc(Nc2ccc3[nH]c(=O)[nH]c3c2)c(Cl)c1 | cell-free assay | competition with immobilised ligand | 100 |
| COc1cnc(Nc2cccc(S(N)(=O)=O)c2)nc1N1CCN(c2ccccc2)C(=O)C1 | binding | competition with immobilised ligand | 89 |
| C[C@@H]1CCN(c2nccc(-c3cnn4ncccc34)n2)C1 | binding | – | 100 |
| CC1=C(C#N)C(c2ccc3c(c2)c(NC(=O)c2ccccc2C)nn3C)C(C#N)=C(C)N1 | cell-free assay | competition with immobilised ligand | 88 |
| c1cnn2ncc(-c3ccnc(N4CCC45COC5)n3)c2c1 | binding | – | 70 |
| Cc1nc(Cc2cccc(C(F)(F)F)c2)sc1-c1ccc(C(N)=O)nc1 | cell-free assay | competition with immobilised ligand | 100 |
| O=C(c1ccc(Nc2ncc(Cl)c(-c3cc4ccccc4s3)n2)cc1)N1CCC(N2CCCC2)CC1 | binding | competition with immobilised ligand | 99 |
| F[C@@H]1CCN(c2nccc(-c3cnn4ncccc34)n2)C1 | binding | – | 80 |
| CCN1CCN(Cc2ccc(C(=O)Nc3ccc(C)c(Oc4ccc5c(c4)CC(=O)N5)c3)cc2C(F)(F)F)CC1 | binding | competition with immobilised ligand | 100 |
| CC(=O)C1=C(C)N(c2cccc(C(F)(F)F)c2)C(=O)N[C@@H]1c1ccc(C#N)nc1 | cell-free assay | competition with immobilised ligand | 100 |
| COc1cnc(Nc2cccc(S(N)(=O)=O)c2)nc1N1CCN(c2ccccc2)CC1 | binding | competition with immobilised ligand | 87 |
| O=C(NCCCN1CCOCC1)c1ccc(Nc2ncc(Cl)c(-c3ccc(Cl)s3)n2)cc1 | binding | competition with immobilised ligand | 75 |
| Cc1nc(N2CC[C@@H](O)C2)ncc1-c1cc(C(F)(F)F)cc2[nH]ncc12 | binding | competition with immobilised ligand | 100 |
| O=C(c1ccc(Nc2nccc(-c3cc4ccccc4s3)n2)cc1)N1CCC(N2CCCC2)CC1 | binding | competition with immobilised ligand | 92 |
| N[C@@H]1CCN(c2nccc(-c3cnn4ncccc34)n2)C1 | binding | – | 100 |
| O=C(N1CCS(=O)(=O)CC1)N1C[C@H](c2ccc(OC(F)(F)F)cc2)C[C@H](c2nc(C3CC3)no2)C1 | cell-free assay | competition with immobilised ligand | 100 |
